Experimental data taken from ChEMBL document CHEMBL1133296, “Synthesis and 5-hydroxytryptamine (5-HT) activity of 2,3,4,4a-tetrahydro-1H-pyrazino[1,2-a]quinoxalin-5-(6H)ones and 2,3,4,4a,5,6-hexahydro-1H-pyrazino[1,2-a]quinoxalines” (Bioorg Med Chem Lett, 2000).

Assays:
[1] = Emax values indicate relative efficacy compared to a maximally effective 5-HT2c (5-HT) concentration.; type: functional
Method in brief: (§1)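 CHO cells stably expressing human 5-HT2C were labelled overnight with myo-[3H]inositol, washed, and preincubated 30 min in medium containing LiCl. Agonist was then added at 10^-10 to 10^-5 M for 30 min. [3H]IP was counted by liquid scintillation and expressed as % of the maximal 5-HT response. EC50 came from six-point curves in duplicate, fitted by a three-parameter logistic; Emax is relative to maximal 5-HT.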

[2] = target: T1, 5-hydroxytryptamine receptor 2C (Homo sapiens, UniProt P28335); test: Agonistic activity for 5-HT2c (5-HT2C) by measuring [3H]inositol monophosphate fromation in CHO cells in which the human 5-HT2C receptor subtype was stably expressed; type: functional, cell-based; method in brief: as §1
T1 sequence (P28335 whole entry): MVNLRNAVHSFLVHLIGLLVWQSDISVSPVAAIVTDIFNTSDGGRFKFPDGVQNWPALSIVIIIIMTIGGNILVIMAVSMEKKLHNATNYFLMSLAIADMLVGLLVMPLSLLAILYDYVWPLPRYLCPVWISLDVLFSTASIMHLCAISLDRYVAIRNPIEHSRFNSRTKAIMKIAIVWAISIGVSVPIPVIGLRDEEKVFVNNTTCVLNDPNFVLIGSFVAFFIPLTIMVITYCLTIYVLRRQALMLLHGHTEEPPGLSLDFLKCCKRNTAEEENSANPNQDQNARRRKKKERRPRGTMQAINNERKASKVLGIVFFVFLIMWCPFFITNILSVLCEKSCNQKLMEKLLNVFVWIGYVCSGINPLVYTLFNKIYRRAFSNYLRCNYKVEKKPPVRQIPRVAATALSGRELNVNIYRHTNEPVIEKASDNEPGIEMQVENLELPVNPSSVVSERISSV

[3] = target: T1, 5-hydroxytryptamine receptor 2C; test: Binding affinity using [125I]DOI as radioligand with membranes isolated from a CHO-k cell line expressing the human 5-hydroxytryptamine 2C receptor
Method in brief: (§2)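 Competition binding used human 5-HT2C CHO membranes. [125I]DOI labelled agonist sites and [3H]mesulergine labelled antagonist sites. IC50 came from nine-point concentration curves, each point in triplicate. Ki was calculated by Cheng-Prusoff: Ki = IC50/(1 + [radioligand]/Kd).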

[4] = target: T1, 5-hydroxytryptamine receptor 2C; test: Binding affinity using [3H]mesulergine as radioligand with receptor membranes isolated from a CHO-k cell line expressing the human 5-hydroxytryptamine 2C receptor; method in brief: as §2
[5] = target: T2, 5-hydroxytryptamine receptor 2C (Homo sapiens) (UniProt P28335); test: Inhibitory activity using [3H]mesulergine as radioligand with receptor membranes isolated from a CHO-k cell line expressing the human 5-hydroxytryptamine 2C receptor at a concentration of 1 uM; type: cell-free
T2 sequence (whole entry): T1 sequence (P28335 whole entry)

Rattus norvegicus [6] = test: Concentration required to decrease food intake in Sprague-Dawley rats when compound administered intraperitoneally; type: functional; conditions: ip
Method in brief: (§3)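 Male Sprague-Dawley rats were fasted 24 h, then given vehicle or test dose, ip or po. Powdered chow was returned and 2 h food intake was recorded. Each animal was fasted twice weekly (Monday, Thursday) and tested the following day. Groups were compared by one-way ANOVA with post hoc t-tests, and ED50 was calculated.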

Rattus norvegicus [7] = test: Concentration required to decrease food intake in Sprague-Dawley rats when compound administered orally; type: functional; conditions: po; method in brief: as §3

SMILES	Emax [1] [%]	Ki [4] [nM]	inhibition [5] [%]	other results
O=C1Nc2ccc(Cl)cc2N2CCNC[C@H]12	95	238	–	EC50 [2]: 86 nM; Ki [3]: 34 nM
O=C1Nc2cc(F)c(F)cc2N2CCNCC12 (centres undefined)	–	1800	–	–
COC(=O)c1ccc2c(c1)NC(=O)C1CNCCN21 (centres undefined)	–	–	1	–
O=C1Nc2cccc(Cl)c2N2CCNCC12 (centres undefined)	–	–	8	–
O=C1Nc2cc(Cl)c(Cl)cc2N2CCNCC12 (centres undefined)	110	58	–	Ki [3]: 4 nM
COc1ccc2c(c1)N1CCNCC1C(=O)N2 (centres undefined)	–	–	36	–
CCCCN(CCCC)c1ccc2c(c1)NC(=O)C1CNCCN21 (centres undefined)	–	–	7	–
O=C1Nc2cc(NC(=O)C(F)(F)F)ccc2N2CCNCC12 (centres undefined)	–	–	21	–
FC(F)(F)c1cc2c(cc1Cl)N1CCNC[C@@H]1CN2	76	92	–	EC50 [2]: 19 nM; Ki [3]: 17 nM
O=C1Nc2ccc(F)cc2N2CCNCC12 (centres undefined)	–	–	26	–
Cc1ccc2c(c1)N1CCNCC1C(=O)N2 (centres undefined)	–	–	0	–
O=C1Nc2cc(C(F)(F)F)c(Cl)cc2N2CCNC[C@@H]12	85	3600	–	–
c1ccc2c(c1)NCC1CNCCN21 (centres undefined)	–	–	22	–
O=C1Nc2ccccc2N2CCNC[C@H]12	–	–	47	–
O=C1Nc2ccc(O)cc2N2CCNCC12 (centres undefined)	–	–	24	–
Clc1cc2c(cc1Cl)N1CCNC[C@@H]1CN2	107	88	–	EC50 [2]: 49 nM; Ki [3]: 7 nM
O=C1Nc2cc(C(F)(F)F)ccc2N2CCNCC12 (centres undefined)	–	–	46	–
CN1C(=O)C2CNCCN2c2ccccc21 (centres undefined)	–	–	9	–

SMILES	Emax [1] [%]	Ki [4] [nM]	inhibition [5] [%]	other results
O=C1Nc2cc(C(F)(F)F)c(Cl)cc2N2CCNC[C@H]12	97	160	–	–
O=C1Nc2ccc(Cl)c(Cl)c2N2CCNCC12 (centres undefined)	–	1700	–	Ki [3]: 1000 nM
O=C1Nc2c(F)cccc2N2CCNCC12 (centres undefined)	–	–	48	–
O=C1Nc2cc(Cl)c(Cl)cc2N2CCNC[C@H]12	112	32	–	ED50 (Rattus norvegicus [6]): 2 mg/kg; Ki [3]: 3 nM; ED50 (Rattus norvegicus [7]): 10 mg/kg
O=C1Nc2ccccc2N2CCNC[C@@H]12	–	–	10	–
O=C1Nc2ccc(Cl)cc2N2CCNCC12 (centres undefined)	–	–	67	–
Nc1ccc2c(c1)NC(=O)C1CNCCN21 (centres undefined)	–	–	0	–
O=C1Nc2c(Cl)cccc2N2CCNCC12 (centres undefined)	–	–	15	–
Clc1cc2c(cc1Cl)N1CCNC[C@H]1CN2	82	61	–	EC50 [2]: 45 nM; Ki [3]: 8 nM
O=C1Nc2c(Cl)cc(Cl)cc2N2CCNCC12 (centres undefined)	–	368	–	–
O=C1Nc2cc(Cl)c(Cl)cc2N2CCNC[C@@H]12	88	285	–	–
O=C(c1ccccc1)c1ccc2c(c1)NC(=O)C1CNCCN21 (centres undefined)	–	9200	–	Ki [3]: 2150 nM
O=C1Nc2cc(Cl)ccc2N2CCNCC12 (centres undefined)	–	–	33	–
O=C1Nc2ccccc2N2CCNCC12 (centres undefined)	–	–	25	–
O=C1Nc2cc(C(F)(F)F)c(Cl)cc2N2CCNCC12 (centres undefined)	108	84	–	EC50 [2]: 136 nM; Ki [3]: 9 nM
NC(=O)c1ccc2c(c1)NC(=O)C1CNCCN21 (centres undefined)	–	–	5	–
O=C1Nc2cc(F)ccc2N2CCNCC12 (centres undefined)	–	–	7	–
Clc1cc2c(cc1Cl)N1CCNCC1CN2 (centres undefined)	96	18	–	EC50 [2]: 7.6 nM
